We go through one molecule from ChEMBL document CHEMBL3407337, “Molecular design, synthesis and biological research of novel pyridyl acridones as potent DNA-binding and apoptosis-inducing agents” (Eur J Med Chem, 2015).

The test system of test [1] is K562. As to the kind of experiment: Induction of apoptosis in human K562 cells assessed as late apoptotic cells at 1 uM after 48 hrs by annexin V/PI staining based flow cytometry (reference value: 0.26 %). Format: functional.
Test [2] relates to K562. As to the kind of experiment: Induction of apoptosis in human K562 cells assessed as late apoptotic cells at 2.5 uM after 48 hrs by annexin V/PI staining based flow cytometry (reference value: 0.26 %). Format: functional. For orientation: A flow cytometer gives signals particle by particle.
For test [3], the system named is K562. As to the kind of experiment: Induction of apoptosis in human K562 cells after 48 hrs by annexin V/PI staining based flow cytometry. Format: functional, cell-based.
For test [4], the system named is K562. Nature of the test: Induction of apoptosis in human K562 cells assessed as cleavage of caspase-7 at 1 uM after 36 hrs by Western blot analysis. Format: functional, cell-based. The method, boiled down: (§1)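 K562 cells in 6 cm dishes treated 36 h at various concentrations. Cells lysed on ice for 0.5 h and spun at 20,000 g. Protein measured by BCA. Lysates run on 12% SDS-PAGE and transferred to PVDF. Membranes blocked in 5% milk and probed overnight at 4 °C with primary antibody against cleaved caspase-9, -7, -3, cleaved PARP or Bcl-XL.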
(In general: Immunoblotting shows a protein as a band on a membrane.)

Test [5] has as its system K562. Nature of the test: Induction of apoptosis in human K562 cells assessed as cleavage of PARP at 1 uM after 36 hrs by Western blot analysis. Format: functional, cell-based. The method in brief:
as §1

The test system of test [6] is K562. As to the kind of experiment: Induction of apoptosis in human K562 cells assessed as loss of mitochondrial membrane potential at 1 uM after 24 hrs by JC-1 staining based fluorescence microscopy. Format: functional, cell-based. The method, boiled down:
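K562 cells exposed to 1 μM for 24 h. Stained with a JC-1 kit and viewed by fluorescence microscopy (red aggregates versus green monomers). Untreated cells served as blank; CCCP at 10 μM as positive control.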

Test [7] deals with NCI-H520. As to the kind of experiment: Antiproliferative activity against human NCI-H520 cells after 48 hrs by MTT assay. Format: functional, cell-based. As to conditions: NCI-H520, 48 h. The method, boiled down: (§2)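 Adherent lines seeded at 6×10^3 cells/well and allowed 12 h attachment. Media: NCI-H520 and HeLa RPMI-1640; HepG2, MCF-7, CNE-2, A375, A172 and U118-MG DMEM; U251 MEM-EBSS; all with 10% FBS, 37 °C, 5% CO2. Dosed 48 h at final 50, 25, 10, 1 and 0.1 μM. MTT 4 h, formazan dissolved in DMSO, A490. IC50 from the dose series.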

Test [8] has as its system U-251. Nature of the test: Antiproliferative activity against human U251 cells after 48 hrs by MTT assay. As to conditions: U-251, 48 h. Format: functional, cell-based. The method, boiled down: as §2
For test [9], the system named is A-375. As to the kind of experiment: Antiproliferative activity against human A375 cells after 48 hrs by MTT assay. As to conditions: A-375, 48 h. Format: functional, cell-based. The method, boiled down: as §2
On the technique in general: Formazan colour is commonly taken as a measure of viable cells.

A short description of test [10]: Antiproliferative activity against human CNE2 cells after 48 hrs by MTT assay. Format: functional, cell-based. The following applies: CNE-2, 48 h. The method, boiled down:
as §2

Test [11] in a line: Antiproliferative activity against human U118MG cells after 48 hrs by MTT assay. Format: functional, cell-based. As to conditions: U-118-MG. The method in brief:
as §2

Test [12] concerns MCF7. As to the kind of experiment: Antiproliferative activity against human MCF7 cells after 48 hrs by MTT assay. The following applies: MCF7, 48 h. Format: functional, cell-based. The method in brief: as §2
The subject of test [13] is Calf thymus DNA. Nature of the test: Binding affinity to calf thymus DNA at 10 uM after 5 mins by UV-vis spectroscopy. Format: nucleic-acid assay. The following applies: Bos taurus. The method, boiled down:
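Compound in 5 mM Tris-HCl, 50 mM NaCl, pH 7.2, titrated with ct DNA at 0–30 μM (bp). Incubated 5 min before reading. Absorbance at 425 nm followed. Kb taken as slope/intercept of [DNA]/(εa−εf) versus [DNA]. ct DNA quantified with ε260 6600 M⁻¹cm⁻¹.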

For test [14], the system named is Calf thymus DNA. As to the kind of experiment: Binding affinity to calf thymus DNA at 10 uM after 5 mins by fluorescence emmission spectroscopic method. Format: nucleic-acid assay. The following applies: Bos taurus. The method in brief: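 Compound at final 10 μM in 5 mM Tris-HCl, 50 mM NaCl, pH 7.2. ct DNA added to final 0–100 μM. Incubated 5 min. Emission recorded with excitation 425 nm. F/F0 plotted against [DNA]/[compound].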

Test [15] is filed under the species Bos taurus. As to the kind of experiment: Displacement of ethidium bromide from calf thymus DNA assessed as quenching constant up to 30 uM after 5 mins by competitive binding fluorescence method. The method, boiled down: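 EB final 10 μM with ct DNA 40 μM in Tris-HCl/50 mM NaCl, pH 7.2. Compound added at final 0, 5, 10, 20 and 30 μM. Incubated 5 min, excitation 366 nm, emission near 600 nm. Quenching constant from the Stern–Volmer fit F0/F = 1 + K[Q].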

The test system of test [16] is K562. Nature of the test: Induction of apoptosis in human K562 cells assessed as late apoptotic cells at 0.05 uM after 48 hrs by annexin V/PI staining based flow cytometry (reference value: 0.26 %). Format: functional.
For test [17], the system named is K562. Nature of the test: Induction of apoptosis in human K562 cells assessed as late apoptotic cells at 0.25 uM after 48 hrs by annexin V/PI staining based flow cytometry (reference value: 0.26 %). Format: functional.
Test [18] relates to K562. As to the kind of experiment: Induction of apoptosis in human K562 cells assessed as early apoptotic cells at 0.5 uM after 48 hrs by annexin V/PI staining based flow cytometry (reference value: 3.89 %). Format: functional.
The subject of test [19] is K562. Nature of the test: Induction of apoptosis in human K562 cells assessed as late apoptotic cells at 0.5 uM after 48 hrs by annexin V/PI staining based flow cytometry (reference value: 0.26 %). Format: functional.

The structures appear in SMILES notation. pIC50: −log10 of the molar value. The source made the active and inactive calls. The rule behind the calls is not given here.

As to `Cc1cccc2c(=O)c3c(NCc4ccncc4)ccc(C(=O)NCCN(C)C)c3[nH]c12`, the Activity in test [1] was 7.54%; in [2], 20.24%; in test [3] it was “Dose-dependent effect”; in [16] it was 0.49%; in [17], 1.08%; in [18], 23.13%. Moreover, in [19], the Activity is recorded as 2.13%. The result in [4], in test [5], in test [6] and in [14] was Active. Besides, the negative-log IC50 (pIC50) is 5.99 in [7]; 6.10 in test [8]; 6.80 in test [9]; 6.01 in [10]; 5.97 in [11]; 5.59 in [12]. The Kb in test [13] came to 5.1 ×10⁴ /M. Besides, in test [15], the Kq stood at 1 ×10⁴ /M.

Usually pIC50 stands for −log10 of the IC50, conventionally taken in molar units. High values mean a small IC50, low ones a large IC50.
